Measured values: ChEMBL document CHEMBL3994597, “Resin Glycosides from Ipomoea alba Seeds as Potential Chemosensitizers in Breast Carcinoma Cells” (J Nat Prod, 2016)

Experiments:
MDA-MB-231 = assay: Cytotoxicity against human MDA-MB-231 cells assessed as growth inhibition after 72 hrs by SRB assay; type: functional, cell-based; conditions: MDA-MB-231, 72 h
In short: (§1)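 Cells in log phase, grown in RPMI 1640 with 10% FBS at 37 °C, 5% CO2, humidified, were exposed in triplicate to test samples at 0.2−25 μg/mL for 72 h. Growth was read by sulforhodamine B staining. IC50 is the concentration giving 50% growth inhibition relative to untreated control, taken from a semilog plot of concentration (μg/mL) against % inhibition. Vinblastine served as positive control.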

MCF7 [1] = assay: Cytotoxicity against vinblastine-sensitive human MCF7 cells assessed as growth inhibition after 72 hrs by SRB assay; type: functional, cell-based; conditions: MCF7, 72 h; in short: as §1
HCT-116 = assay: Cytotoxicity against human HCT116 cells assessed as growth inhibition after 72 hrs by SRB assay; type: functional, cell-based; conditions: HCT-116, 72 h; in short: as §1
MCF7 [2] = assay: Cytotoxicity against multidrug resistant human MCF7 cells cultured in vinblastine containing medium assessed as growth inhibition after 72 hrs by SRB assay; type: functional, cell-based; conditions: MCF7, 72 h; in short: as §1
MCF7 [3] = assay: Cytotoxicity against multidrug resistant human MCF7 cells cultured in vinblastine free medium assessed as growth inhibition after 72 hrs by SRB assay; type: functional, cell-based; conditions: MCF7, 72 h; in short: as §1
HCT-15 = assay: Cytotoxicity against human HCT15 cells assessed as growth inhibition after 72 hrs by SRB assay; type: functional, cell-based; conditions: HCT-15, 72 h; in short: as §1
HeLa = assay: Cytotoxicity against human HeLa cells assessed as growth inhibition after 72 hrs by SRB assay; type: functional, cell-based; in short: as §1
Homo sapiens [4] = species on record: Homo sapiens; assay: (§2) Inhibition of multidrug resistance efflux pump in multidrug resistant human MCF7 cells cultured in vinblastine free medium assessed as potentiation of vinblastine-induced cytotoxicity by measuring fold reduction in vinblastine IC50 at 25 ug/ml after 72 hrs by SRB assay relative to vinblastine alone
In short: (§3)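 MCF-7/Vin− cells were a stock of the resistant line maintained in vinblastine-free medium.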

Homo sapiens [5] = species on record: Homo sapiens; assay: as §2, with “containing” for “free”
In short: (§4)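 MCF-7/Vin+ resistant cells were kept in medium containing 0.192 μg/mL vinblastine to hold resistance.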

MCF7 [6] = assay: Potentiation of vinblastine-induced cytotoxicity against vinblastine-sensitive human MCF7 cells assessed as fold reduction in vinblastine IC50 at 25 ug/ml after 72 hrs by SRB assay relative to vinblastine alone; type: functional
In short: (§5)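 Modulation assay in sensitive MCF-7 or resistant MCF-7/Vin cells. Cells received vinblastine at 0.00064−10 μg/mL, alone or with glycolipid at 25 or 5 μg/mL, for 72 h. Read-out was SRB, and vinblastine IC50 was derived as in the cytotoxicity assay. Reversal fold = IC50 of vinblastine alone / IC50 with glycolipid. Reserpine at 5 μg/mL served as positive control. Values are mean ± SD of three independent experiments.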

Homo sapiens [7] = species on record: Homo sapiens; assay: (§6) Inhibition of multidrug resistance efflux pump in multidrug resistant human MCF7 cells cultured in vinblastine free medium assessed as potentiation of vinblastine-induced cytotoxicity by measuring fold reduction in vinblastine IC50 at 5 ug/ml after 72 hrs by SRB assay relative to vinblastine alone; in short: as §3
Homo sapiens [8] = species on record: Homo sapiens; assay: as §6, with “containing” for “free”; in short: as §4
MCF7 [9] = assay: Potentiation of vinblastine-induced cytotoxicity against vinblastine-sensitive human MCF7 cells assessed as fold reduction in vinblastine IC50 at 5 ug/ml after 72 hrs by SRB assay relative to vinblastine alone; type: functional; in short: as §5

SMILES	IC50 (MDA-MB-231) [µM]	IC50 (MCF7 [1]) [µM]	IC50 (HCT-116) [µM]	IC50 (MCF7 [2]) [µM]	IC50 (MCF7 [3]) [µM]	IC50 (HCT-15) [µM]	IC50 (HeLa) [µM]	fold change (FC) (Homo sapiens [4])	fold change (FC) (Homo sapiens [5])	fold change (FC) (MCF7 [6])	fold change (FC) (Homo sapiens [7])	fold change (FC) (Homo sapiens [8])	fold change (FC) (MCF7 [9])
CC[C@]1(O)C[C@@H]2CN(CCc3c([nH]c4ccccc34)[C@@](C(=O)OC)(c3cc4c(cc3OC)N(C)[C@H]3[C@@](O)(C(=O)OC)[C@H](OC(C)=O)[C@]5(CC)C=CCN6CC[C@]43[C@@H]65)C2)C1 [VINBLASTINE]	0.01	0.06	0.05	1.3	1.1	0.06	0.002	–	–	–	–	–	–
Cc1c2ccncc2c(C)c2c1[nH]c1ccccc12 [ELLIPTECINE]	–	–	–	2	1.6	–	–	–	–	–	–	–	–
C/C=C(\C)C(=O)O[C@H]1[C@@H]2O[C@H]3[C@H](O[C@@H](CCC)CCCCCCCCCC(=O)O[C@@H]4[C@@H](O)[C@H](C)O[C@@H](O[C@H]5[C@H](O)[C@@H](C)O[C@@H](O[C@H]([C@H]1O)[C@H](C)O2)[C@@H]5O[C@@H]1O[C@@H](C)[C@H](O)[C@@H](O)[C@H]1OC(=O)[C@H](C)[C@@H](C)O)[C@@H]4O)O[C@H](C)[C@@H](O)[C@@H]3O	> 20	> 20	> 20	> 20	> 20	> 20	> 20	283	3	37	–	–	–
C/C=C(\C)C(=O)O[C@@H]1[C@H](O)[C@@H](O)[C@H](O[C@@H]2[C@@H](O)[C@@H](OC(=O)/C(C)=C/C)[C@H](O[C@H]3[C@@H]4O[C@H]5[C@H](O[C@@H](CCC)CCCCCCCCCC(=O)O[C@H]3[C@H](O)[C@@H](CO)O4)O[C@H](C)[C@@H](O)[C@@H]5O)O[C@H]2C)O[C@@H]1C	> 20	15.1	15.1	> 20	> 20	14.3	17.4	5	> 2520	>87	–	–	–
CCC[C@H]1CCCCCCCCCC(=O)O[C@H]2[C@H](O[C@H]3[C@H](O)[C@@H](C)O[C@@H](O[C@H]4[C@H](O1)O[C@H](C)[C@@H](O)[C@@H]4O)[C@@H]3O[C@@H]1O[C@@H](C)[C@H](OC(C)=O)[C@@H](O)[C@H]1O)O[C@H](C)[C@@H](O)[C@@H]2OC(=O)[C@H](C)[C@@H](C)O	> 20	> 20	> 20	> 20	> 20	> 20	> 20	322	201	34	–	–	–
COc1cc2c(c(OC)c1OC)-c1ccc(OC)c(=O)cc1[C@@H](NC(C)=O)CC2 [COLCHICINE]	–	0.05	–	2.8	2.8	–	–	–	–	–	–	–	–
CC[C@@]1(O)C(=O)OCc2c1cc1n(c2=O)Cc2cc3ccccc3nc2-1 [CAMPTOTHECIN]	–	< 0.0018	–	< 0.0018	< 0.0018	–	–	–	–	–	–	–	–
C/C=C(\C)C(=O)O[C@@H]1[C@H](O)[C@@H](O)[C@H](O[C@@H]2[C@@H](O)[C@@H](OC(=O)/C(C)=C/C)[C@H](O[C@H]3[C@@H]4O[C@H]5[C@H](O[C@@H](CCCCC)CCCCCCCCCC(=O)O[C@H]3[C@H](O)[C@@H](CO)O4)O[C@H](C)[C@@H](O)[C@@H]5O)O[C@H]2C)O[C@@H]1C	11.6	8	15.9	17	16.3	9.8	9.6	> 1980	> 2520	>87	–	–	–
CCC[C@H]1CCCCCCCCCC(=O)O[C@H]2[C@H](OC[C@H]3O[C@@H](O[C@H]4[C@H](O1)O[C@H](C)[C@@H](O)[C@@H]4O)[C@H](O[C@@H]1O[C@@H](C)[C@H](OC(C)=O)[C@@H](O)[C@H]1O)[C@@H](O)[C@@H]3O)O[C@H](C)[C@@H](O)[C@@H]2OC(=O)[C@H](C)[C@@H](C)O	> 20	> 20	> 20	> 20	> 20	> 20	> 20	1	2	4	–	–	–
COc1cc([C@@H]2c3cc4c(cc3[C@H](O)[C@H]3COC(=O)[C@H]23)OCO4)cc(OC)c1OC [PODOFILOX]	–	0.02	–	0.3	0.2	–	–	–	–	–	–	–	–
COC(=O)[C@H]1[C@H]2C[C@@H]3c4[nH]c5cc(OC)ccc5c4CCN3C[C@H]2C[C@@H](OC(=O)c2cc(OC)c(OC)c(OC)c2)[C@@H]1OC [RESERPINE]	–	–	–	–	–	–	–	–	–	–	20	3	11
C/C=C(\C)C(=O)O[C@H]1[C@H](O[C@H]2[C@@H]3O[C@H]4[C@H](O[C@@H](CCC)CCCCCCCCCC(=O)O[C@H]5[C@H](O[C@H]6[C@H](OC[C@@H](O3)[C@@H](O)[C@@H]2O)O[C@H](C)[C@@H](O)[C@@H]6O)O[C@@H](C)[C@H](O)[C@H]5O)O[C@H](C)[C@@H](O)[C@@H]4O)O[C@@H](C)[C@H](O)[C@H]1O	> 20	> 20	> 20	> 20	> 20	> 20	> 20	1700	3	4	–	–	–
